Reference: ChEMBL document CHEMBL4184136, “α-Glucosidase Inhibitory and Cytotoxic Taxane Diterpenoids from the Stem Bark of Taxus wallichiana” (J Nat Prod, 2017)

Key:
[1] = Inhibition of Saccharomyces cerevisiae alpha-glucosidase using p-nitrophenyl-alpha-D-glucopyranoside substrate incubated for 30 mins
Procedure, shortened: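 Sample solution received 3 mM p-nitrophenyl-α-D-glucopyranoside and 0.2 U/mL α-glucosidase (stock levels) in 0.01 M phosphate buffer pH 7.0, incubated at 37 °C for 30 min. Stopped with 0.1 M Na2CO3; p-nitrophenol release read at 401 nm. IC50 is the concentration giving 50% inhibition of enzyme activity; acarbose as positive control.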

HeLa = experiment: Cytotoxicity against human HeLa cells assessed as reduction in cell viability incubated for 72 hrs by WST-8 dye based assay; assay type: functional
Procedure, shortened: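 HeLa cells kept in DMEM with 10% FBS, 0.1% NaHCO3 and 1% antibiotic-antimycotic. Cells seeded at 2 × 10^3/well and grown 24 h at 37 °C in humidified 5% CO2. Washed with PBS, then exposed to serially diluted samples in DMEM for 72 h. Washed twice, given DMEM with 10% WST-8 for 3 h, A450 read; viability from mean of three wells; IC50.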

Saccharomyces cerevisiae = experiment: Potency index, ratio of IC50 for Acarbose to IC50 for test compound for inhibition of Saccharomyces cerevisiae alpha-glucosidase using p-nitrophenyl-alpha-D-glucopyranoside substrate incubated for 30 mins

Row | Structure (SMILES) | IC50 [1] [µM] | IC50 (HeLa) [µM] | Ratio IC50 (Saccharomyces cerevisiae)
1 | C=C1[C@@H](O)C[C@H](OC(C)=O)[C@@]2(C)[C@@H](OC(C)=O)[C@H](OC(C)=O)C3=C(C)C(=O)C[C@@H]([C@@H](OC(C)=O)[C@H]12)C3(C)C | > 250 | > 10 | –
2 | C=C1[C@@H](OC(=O)/C=C/c2ccccc2)C[C@H](OC(C)=O)[C@]2(C)[C@@H]1C[C@@H]1C[C@H](O)C(C)=C([C@@H](OC(C)=O)[C@@H]2OC(C)=O)C1(C)C [TAXEZOPIDINE H] | 15 | > 10 | –
3 | C/C=C(\C)C(=O)N[C@@H](c1ccccc1)[C@@H](O)C(=O)O[C@H]1C[C@@]2(O)[C@@H](OC(=O)c3ccccc3)[C@@H]3[C@]4(OC(C)=O)CO[C@@H]4C[C@H](O[C@@H]4OC[C@@H](O)[C@H](O)[C@H]4O)[C@@]3(C)C(=O)C(=O)C(=C1C)C2(C)C | 142 | – | –
4 | C=C1[C@@H](OC(C)=O)CC[C@@]2(C)C[C@H](OC(C)=O)C3=C(C)C[C@H](OC(=O)C(C)C(C)O)[C@@H]([C@@H](OC(C)=O)[C@H]12)C3(C)C (some centres undefined) | 194 | > 10 | –
5 | C=C1[C@@H](OC(C)=O)CC[C@@]2(C)C[C@H](OC)C3=C(C)C[C@H](OC(=O)C(C)C(C)O)[C@@H]([C@@H](OC(C)=O)[C@H]12)C3(C)C (some centres undefined) | 3.6 | – | 60
6 | C=C1[C@@H](OC(=O)/C=C/c2ccccc2)C[C@H](OC(C)=O)[C@@]2(C)[C@@H](OC(C)=O)[C@H](OC(C)=O)C3=C(C)C(=O)C[C@@H]([C@@H](OC(C)=O)[C@H]12)C3(C)C | 111 | – | –
7 | CC(=O)O[C@@]12CO[C@@H]1C[C@@H](O)[C@@]1(C)C(=O)[C@H](O)C3=C(C)[C@@H](OC(=O)[C@H](O)[C@@H](NC(=O)c4ccccc4)c4ccccc4)C[C@@](O)([C@@H](OC(=O)c4ccccc4)[C@H]21)C3(C)C | 48.8 | 8.5e-05 | –
8 | CCCCCC(=O)N[C@@H](c1ccccc1)[C@@H](O)C(=O)O[C@H]1C[C@@]2(O)[C@@H](OC(=O)c3ccccc3)[C@@H]3[C@]4(OC(C)=O)CO[C@@H]4C[C@H](O[C@@H]4OC[C@@H](O)[C@H](O)[C@H]4O)[C@@]3(C)C(=O)[C@H](OC(C)=O)C(=C1C)C2(C)C | 94.1 | 0.0015 | –
9 | C=C1[C@@H](O)C[C@H](OC(C)=O)[C@@]2(C)[C@@H](OC(C)=O)[C@H](OC(C)=O)C3=C(C)C(=O)C[C@@H]([C@@H](O)[C@H]12)C3(C)C | > 250 | > 10 | –
10 | COc1cc(C[C@@H]2COC(=O)[C@H]2Cc2ccc(O)c(OC)c2)ccc1O | 175 | > 10 | –
11 | C=C1[C@@H](O)CC[C@@]2(C)C[C@H](OC)C3=C(C)C[C@H](OC(=O)C(C)C(C)O)[C@@H]([C@@H](OC(C)=O)[C@H]12)C3(C)C (some centres undefined) | 113 | – | –
12 | CC(=O)O[C@H]1C(=O)[C@@]2(C)[C@H]([C@H](OC(=O)c3ccccc3)[C@]3(O)C[C@H](OC(=O)[C@H](O)[C@@H](NC(=O)c4ccccc4)c4ccccc4)C(C)=C1C3(C)C)[C@]1(OC(C)=O)CO[C@@H]1C[C@@H]2O [PACLITAXEL] | > 250 | – | –
13 | C=C1[C@H]2C[C@]34CC=C(C)C3[C@@H](OC4(C)C)[C@H](OC(C)=O)[C@]2(C)[C@@H](OC(C)=O)C[C@@H]1O (some centres undefined) | 88.5 | > 10 | –
14 | CC1(C)CC[C@]2(C(=O)O)CC[C@]3(C)C(=CC[C@@H]4[C@@]5(C)CC[C@H](O)C(C)(C)[C@@H]5CC[C@]43C)[C@@H]2C1 [OLEANOLIC_ACID] | 87.2 | – | –
15 | C=C1[C@@H](OC(=O)/C=C/c2ccccc2)C[C@H](OC(C)=O)[C@]2(C)[C@@H]1C[C@@H]1C[C@H](OC(C)=O)C(C)=C([C@@H](OC(C)=O)[C@@H]2OC(C)=O)C1(C)C | 38 | 5.7 | –
16 | CC(C)CC[C@@H](O)[C@](C)(O)[C@H]1CC[C@@]2(O)C3=CC(=O)[C@@H]4C[C@@H](O)[C@@H](O)C[C@]4(C)[C@H]3CC[C@]12C [PONASTERONE A] | 115 | > 10 | –
17 | C[C@H]1O[C@H](O[C@H]2[C@H](O)[C@@H](O)[C@@H](O[C@H]3[C@H](O)[C@@H](O)C(O)O[C@@H]3CO)O[C@@H]2CO)[C@H](O)[C@@H](O)[C@@H]1N[C@H]1C=C(CO)[C@@H](O)[C@H](O)[C@H]1O (some centres undefined) [ACARBOSE] | 215 | – | –
18 | CO[C@H]1O[C@H]2[C@@H]3[C@@H]1[C@@H](O)C[C@H](O)[C@@]3(C)[C@@H](O)[C@H](OC(C)=O)C1=C(C)[C@@H](OC(C)=O)C[C@]2(O)C1(C)C | 97.5 | > 10 | –
19 | C=C1[C@@H]2[C@H](OC(C)=O)[C@@H]3CC(=O)[C@@]4(C)OC[C@@]3(C)[C@@]4(O)[C@@H](OC(C)=O)[C@H](OC(C)=O)[C@]2(COC(=O)c2ccccc2)[C@@H](OC(C)=O)C[C@@H]1O | > 250 | > 10 | –
20 | CCCCCCCCC/C=C\CC/C=C/[C@@H](O)[C@H](CO[C@@H]1O[C@H](CO)[C@@H](O)[C@H](O)[C@H]1O)NC(=O)[C@H](O)CCCCCCCCCCCCC | > 250 | > 10 | –
21 | CC(=O)O[C@@]12CO[C@@H]1C[C@H](O)[C@@]1(C)C(=O)[C@H](O)C3=C(C)C(=O)C[C@@](O)([C@@H](OC(=O)c4ccccc4)[C@H]21)C3(C)C | > 250 | > 10 | –
22 | CC(=O)O[C@@]12CO[C@@H]1C[C@H](O[C@@H]1OC[C@@H](O)[C@H](O)[C@H]1O)[C@@]1(C)C(=O)C(=O)C3=C(C)CC[C@@]3(C(C)(C)OC(=O)c3ccccc3)[C@@H](O)[C@H]21 | 83.6 | 4.9 | –
23 | CC(=O)O[C@H]1C(=O)[C@]2(C)[C@H](O)C[C@H]3OC[C@@]3(OC(C)=O)[C@H]2[C@H](OC(=O)c2ccccc2)[C@]2(O)C[C@H](OC(=O)[C@H](O)[C@@H](NC(=O)c3ccccc3)c3ccccc3)C(C)=C1C2(C)C | 42.7 | – | –
24 | CC(=O)O[C@@]12CO[C@@H]1C[C@H](O)[C@@]1(C)C(=O)[C@H](O)C3=C(C)[C@@H](OC(=O)[C@H](O)[C@@H](NC(=O)c4ccccc4)c4ccccc4)C[C@@](O)([C@@H](OC(=O)c4ccccc4)[C@H]21)C3(C)C | > 250 | 0.00075 | –
25 | COc1cc([C@H]2c3cc(O)c(OC)cc3C[C@H]3C(=O)OC[C@H]23)ccc1O [ALPHA-CONIDENDRIN] | 194 | > 10 | –
26 | COc1cc(C[C@H]2COC(=O)[C@@H]2Cc2ccc(O)c(OC)c2)ccc1O [MATAIRESINOL] | 46.5 | – | –
27 | CCCCCC(=O)N[C@@H](c1ccccc1)[C@@H](O)C(=O)O[C@H]1C[C@@]2(O)[C@@H](OC(=O)c3ccccc3)[C@@H]3[C@]4(OC(C)=O)CO[C@@H]4C[C@H](O[C@@H]4OC[C@@H](O)[C@H](O)[C@H]4O)[C@@]3(C)C(=O)[C@H](O)C(=C1C)C2(C)C | 86.9 | 0.05 | –
28 | CC=C(C)C(=O)N[C@@H](c1ccccc1)[C@@H](O)C(=O)O[C@H]1C[C@@]2(O)[C@@H](OC(=O)c3ccccc3)[C@@H]3[C@]4(OC(C)=O)CO[C@@H]4C[C@H](O[C@@H]4OC[C@@H](O)[C@H](O)[C@H]4O)[C@@]3(C)C(=O)[C@H](OC(C)=O)C(=C1C)C2(C)C | > 250 | 0.14 | –
29 | C=C1[C@@H](OC(C)=O)CC[C@@]2(C)C[C@H](OC)C3=C(C)C[C@H](OC(C)=O)[C@@H]([C@@H](OC(C)=O)[C@H]12)C3(C)C | 31.8 | – | –
